Assay results reported in publication PMC8842656 (Journal of Experimental Pharmacology, 2022).
Like-named read-outs stand apart in the source and are kept apart here.

How the values were obtained:
Long-term = format: in vivo, rat; settings: 100 mg/kg/day oral, day 28
Method in brief: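 Sprague-Dawley rats (3 males and 3 females) were dosed with test compound by oral gavage at 100 mg/kg/day for 28 days, suspended in 2% carboxymethylcellulose. On day 28 the animals were anesthetized and blood was sampled from 5 min to 24 h after dosing. Compound was quantified by LC/MS/MS, and Cmax and Tmax were taken from the mean (n=6) concentration-time profile.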

[1] = 500 mg/kg oral and 20 mg/kg i.v., blood at 2 and 6 hours; cited from earlier work
[2] = test system: LPS-induced experimental periodontal disease; settings: rats, oral, 28 days, doses 0, 1, 5, 10 and 30 mg/kg; cited from earlier work
Sprague-Dawley (SD) rats [3] = assay: 28-day toxicology evaluation within long-term PK study, oral gavage once daily; format: in vivo, rat; settings: 100 mg/kg/day oral
Method in brief: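 Male and female Sprague-Dawley rats, 6–8 weeks old (250–350 g), 3+3 per group, received 2% carboxymethylcellulose vehicle or test compound suspended in it at 100 mg/kg/day by oral gavage for 28 days. Adverse events, body weight and daily food intake were tracked. Terminal hematology and serum biochemistry, gross necropsy, and histopathology of heart, lungs, liver, kidney, spleen and colon followed. Two-tailed Student's t-test versus vehicle, p<0.05.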

[4] = Single dose pharmacokinetic study, oral gavage, blood by LC/MS/MS; format: in vivo, rat
Method in brief: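 Two groups of 6 Sprague-Dawley rats (3 males and 3 females each), 6–8 weeks old, received a single oral gavage of test compound at 500 or 1000 mg/kg, suspended in 2% carboxymethylcellulose. Blood was drawn at 5, 10, 15, 30, 45 min and 1, 2, 4, 6, 24 h. Compound was measured by LC/MS/MS, and t1/2, Tmax and Cmax were derived from mean (n=6) profiles.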

Sprague-Dawley (SD) rats [5] = assay: 5-day maximum tolerated dose; format: in vivo, rat
Method in brief: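 Thirty Sprague-Dawley rats, 60–65 days old (276–300 g), viral-antibody free, formed 5 groups of 3 males and 3 females. They received 2% carboxymethylcellulose vehicle or test compound suspended in it at 50, 100, 500 or 1000 mg/kg/day by oral gavage once daily for 5 days. Mortality, body weight and food intake were monitored. Terminal hematology, clinical chemistry and necropsy followed, with control and high-dose organs sectioned. Two-tailed Student's t-test, p<0.05.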

[6] = humans, cited from earlier work
[7] = oral dose of 2g/kg; cited from earlier work
[8] = 28-Day PK Study, compared to placebo-treated controls
[9] = 50-1000 mg/kg/day oral, 5 days, both sexes

Question: For `O=C(/C=C/c1ccc(O)cc1)C(C(=O)/C=C/c1ccc(O)cc1)C(=O)Nc1ccccc1` [CMC2.24], which “Peak blood concentration (Cmax)” value (Long-term) is on record?
Answer: 0.2 ng/mL

Question: And the Tmax (Long-term)?
Answer: 4 h

Question: And the “Bioavailability based on blood analysis” value [1]?
Answer: poor bioavailability

Question: What about the “Minimum effective dose to inhibit inflammation and alveolar bone resorption” value [2] of the same compound?
Answer: 1 mg/kg/day

Question: What about the Adverse events (Sprague-Dawley (SD) rats [3]; 28 days) of the same compound?
Answer: no adverse events were reported

Question: What about the “Mean body weight vs placebo treated controls” value (Sprague-Dawley (SD) rats [3]; 28 days, both sexes) of the same compound?
Answer: no significant differences

Question: And the “Hematological & Serological parameters” value (Sprague-Dawley (SD) rats [3]; [8])?
Answer: No change observed

Question: What about the “Histology of organs (Heart, Lungs, Spleen, Liver, Kidney, Colon)” value (Sprague-Dawley (SD) rats [3]; [8]) of the same compound?
Answer: Normal Histology Observed

Question: And the Serum half-life ([4]; oral administration)?
Answer: 10 h

Question: What about the Cmax in blood ([4]; single oral dose 500 mg/kg) of the same compound?
Answer: 8 ng/mL

Question: What about the Tmax ([4]; single oral dose 500 mg/kg) of the same compound?
Answer: 0.75 h

Question: What about the Cmax in blood ([4]; single oral dose 1000 mg/kg) of the same compound?
Answer: 6.7 ng/mL

Question: What about the Tmax ([4]; single oral dose 1000 mg/kg) of the same compound?
Answer: 0.75 h

Question: And the “Daily food consumption and adverse events” value (Sprague-Dawley (SD) rats [5]; [9])?
Answer: no difference

Question: What about the “Mean body weight vs placebo treated controls” value (Sprague-Dawley (SD) rats [5]; [9]) of the same compound?
Answer: did not show significant differences

Question: And the “Highest dose found safe (MTD not demonstrated)” value (Sprague-Dawley (SD) rats [5]; oral, one week of treatment)?
Answer: ≥ 1000 mg/kg

Question: With `COc1cc(C=CC(=O)CC(=O)C=Cc2ccc(O)c(OC)c2)ccc1O` [curcumin, 1,7-bis-(4-hydroxy-3-methoxyphenyl)-1,6-heptadiene-3,5-dione] as the compound, how does the Cmax in serum ([6]; oral dose of 10 g/kg) read?
Answer: 50.5 ng/mL

Question: And the “Time of Cmax” value ([6]; oral dose of 10 g/kg)?
Answer: 4 h

Question: And the Cmax in serum ([6]; oral dose of 12 g/kg)?
Answer: 57.6 ng/mL

Question: And the “Time of Cmax” value ([6]; oral dose of 12 g/kg)?
Answer: 2 h

Question: And the Cmax [7]?
Answer: 1350 ± 230 ng/mL

Question: And the “Time of Cmax” value [7]?
Answer: 0.75 h
